Results as given in ChEMBL document CHEMBL4813972, “A grafted peptidomimetic for EGFR heterodimerization inhibition: Implications in NSCLC models” (Eur J Med Chem, 2021).
Calls of active or inactive are those of the source. The calls are words filed in the database; no cut-off is given here. Starred links: 1 amine or outer side, 2 acyl side, 3 side chain; linkers in the order of their positions; H or OH if unused. Positions of bridges follow the written chain, without caps; N, C: chain ends. Non-standard residues stand in square brackets, D forms with d. Residues, ends and D or L forms follow the SMILES beside them. X1 = N=C(N)NCCC[C@H](N[*:2])C(=O)NC(=O)[C@H](CC(=O)O)NC(=O)[*:1]; βAla(3R-(1-naphthyl)) = O=C(C[C@@H](N[*:1])c1cccc2ccccc12)[*:2]; βAla(3S-(1-naphthyl)) = O=C(C[C@H](N[*:1])c1cccc2ccccc12)[*:2]

How the values were obtained:
MCF7 = assay: Antiproliferative activity against human MCF7 cells with silenced HER2 assessed as cell growth inhibition incubated for 72 hrs by cell titer glo assay; format: functional, cell-based; details: MCF7, 72 h
Summary of the method: (§1)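 Cells seeded at 1×10^4 per well, left overnight at 37 °C/5% CO2, then exposed to a concentration series of peptide (up to 200, down to 0.01 μM) for 72 h. 1% SDS and 1% DMSO served as controls. Cells were PBS-washed, CellTiter-Glo added and luminescence read. IC50 taken from three independent experiments per cell line.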

MCF-10A = assay: Cytotoxicity against human MCF-10A cells assessed as cell growth inhibition incubated for 72 hrs by cell titer glo assay; format: cell-based; summary of the method: as §1
[1] = Toxicity in BALB/c mouse assessed as increase in Ki-67 expression at 5 ug/ml, iv administered on day 0 and 10 and spleenocytes collected on day 13 and incubated for 48 hrs by flow cytometry analysis; format: organism-based; details: in vivo, 360 h, dose 5 µg/ml, time 15 day
Summary of the method: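 Splenocytes from PBS- or peptide-primed BALB/c mice (6 mg/kg i.v. days 0 and 10; harvested day 13) cultured 48 h with concanavalin A 5 μg/mL. Ki67 in CD3+ cells measured by flow cytometry after viability, surface and intracellular staining.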

BT-474 = assay: Antiproliferative activity against human BT-474 cells overexpressing HER2 assessed as cell growth inhibition incubated for 72 hrs by cell titer glo assay; format: functional, cell-based; details: BT-474, 72 h
Calu-3 [2] = assay: Antitumor activity in human Calu-3 cells xenografted in Foxn1nu/Foxn1+ mouse assessed as reduction in tumor growth at 6 mg/kg, IT(Intratumoral) administered thrice a week for 21 days in presence of trastu-zumab and measured on day 21 relative to control; format: functional, organism-based; details: time 21.0 day
Calu-3 [3] = assay: Antitumor activity in human Calu-3 cells xenografted in Foxn1nu/Foxn1+ mouse assessed as reduction in tumor growth at 8 mg/kg, IT(Intratumoral) administered thrice a week for 21 days and measured on day 21 relative to control; details: time 21.0 day
Calu-3 [4] = assay: Antiproliferative activity against human Calu-3 cells overexpressing HER2 assessed as cell growth inhibition incubated for 72 hrs by cell titer glo assay; format: functional, cell-based; details: Calu-3, 72 h
A549 = assay: Antiproliferative activity against human A549 cells overexpressing HER2 assessed as cell growth inhibition incubated for 72 hrs by cell titer glo assay; format: functional, cell-based; details: A549, 72 h; summary of the method: as §1

SMILES | IC50 (MCF7) | IC50 (BT-474) | further results
N=C(N)NCCC[C@@H]1NC(=O)[C@H]2CCCN2C(=O)[C@@H]2CCCN2C(=O)[C@H](CCCNC(=N)N)NC(=O)C[C@H](c2cccc3ccccc23)NC(=O)[C@H](Cc2ccccc2)NC(=O)[C@H](CC(=O)O)NC(=O)[C@H](CC(=O)O)NC(=O)[C@H](Cc2ccccc2)NC(=O)C[C@H](c2cccc3ccccc23)NC1=O (cyclo(DDF[βAla(3R-(1-naphthyl))]RP[dP]R[βAla(3R-(1-naphthyl))]F)) | > 50 µM | – | IC50 (MCF-10A): 40 µM
Cc1cn(C2C[C@H](N=[N+]=[N-])[C@@H](CO)O2)c(=O)[nH]c1=O (stereo partly specified) | – | – | Activity [1]: Toxic
N=C(N)NCCC[C@@H]1NC(=O)[C@H]2CCCN2C(=O)[C@@H]2CCCN2C(=O)[C@H](CCCNC(=N)N)NC(=O)C[C@H](c2cccc3ccccc23)NC(=O)N[C@H]2CSSC[C@H](NC(=O)C[C@H](c3cccc4ccccc34)NC1=O)C(=O)N[C@@H](Cc1ccccc1)C(=O)N[C@@H](CC(=O)O)C(=O)NC(=O)[C@H](CC(=O)O)NC(=O)[C@H](Cc1ccccc1)NC2=O | > 50 µM | 3.65 µM | –
CC[C@H](C)[C@@H]1NC(=O)[C@H](CO)NC(=O)[C@H](CC(=O)O)NC(=O)[C@H](Cc2ccccc2)NC(=O)[C@@H]2CSSC[C@H](NC(=O)[C@H](Cc3ccccc3)NC(=O)[C@H](CC(=O)O)NC1=O)C(=O)N[C@H](c1cccc3ccccc13)CC(=O)N[C@@H](CCCNC(=N)N)C(=O)NC(=O)[C@H](CC(=O)O)NC(=O)N[C@@H](CCCNC(=N)N)C(=O)N[C@H](c1cccc3ccccc13)CC(=O)N2 (R[βAla(3S-(1-naphthyl))]CFDSIDFC[βAla(3S-(1-naphthyl))]; disulfide 3-10; linker N-C via X1) | > 50 µM | 4.16 µM | –
Cc1ccc(OCC(O)C(C)NC(C)C)c2c1CCC2 (stereo unspecified) | – | – | Activity (Calu-3 [2]): Active; Activity (Calu-3 [3]): Active
CC[C@H](C)[C@H]1C(=O)NC(=O)[C@H](CCCNC(=N)N)NC(=O)C[C@H](c2cccc3ccccc23)NC(=O)N[C@H]2CSSC[C@H](NC(=O)C[C@H](c3cccc4ccccc34)NC(=O)[C@H](CCCNC(=N)N)NC(=O)[C@@H]3CCCN3C(=O)[C@@H]3CCCN13)C(=O)N[C@@H](Cc1ccccc1)C(=O)N1CCC[C@H]1C(=O)N[C@@H](CC(=O)O)C(=O)NC(=O)[C@H](CC(=O)O)NC(=O)[C@H](Cc1ccccc1)NC2=O | > 50 µM | 2.94 µM | –
N=C(N)NCCC[C@@H]1NC(=O)[C@H]2CCCN2C(=O)[C@@H]2CCCN2C(=O)[C@H](CCCNC(=N)N)NC(=O)C[C@H](c2cccc3ccccc23)NC(=O)N[C@H]2CSSC[C@H](NC(=O)C[C@H](c3cccc4ccccc34)NC1=O)C(=O)N[C@@H](Cc1ccccc1)C(=O)NC(=O)[C@H](Cc1ccccc1)NC2=O | > 50 µM | 5.23 µM | –
CC[C@H](C)[C@@H]1NC(=O)[C@@H]2CCCN2C(=O)[C@@H]2CCCN2C(=O)NC(=O)[C@H](CC(=O)O)NC(=O)[C@H](Cc2ccccc2)NC(=O)[C@@H]2CSSC[C@H](NC(=O)N[C@H](c3cccc4ccccc34)CC(=O)N[C@@H](CCCNC(=N)N)C(=O)N3CCC[C@H]3C(=O)NCC(=O)N[C@@H](CCCNC(=N)N)C(=O)N[C@H](c3cccc4ccccc34)CC(=O)N2)C(=O)N[C@@H](Cc2ccccc2)C(=O)NC(=O)[C@H](CC(=O)O)NC(=O)[C@H](CO)NC1=O | > 30 µM | 7.22 µM | –
NCCCC[C@H](N)C(=O)N[C@@H](CC(=O)N[C@@H](Cc1ccccc1)C(=O)O)c1ccc(-c2ccccc2)cc1 | > 100 µM | > 100 µM | IC50 (Calu-3 [4]): > 100 µM; IC50 (A549): > 100 µM
CC[C@H](C)[C@@H]1NC(=O)[C@@H]2CSSC[C@H](NC(=O)[C@H](CCCNC(=N)N)NC(=O)CNC(=O)[C@H](CC(=O)O)NC(=O)[C@@H]3CCCN3C(=O)N[C@@H](Cc3ccccc3)C(=O)N2)C(=O)N[C@@H]([C@H](C)O)C(=O)N[C@@H](CCCCN)C(=O)N([C@@H](CO)C(=O)O)C(=O)[C@H]([C@@H](C)CC)NC(=O)[C@@H]2CCCN2C(=O)[C@@H]2CCCN2C1=O | – | – | IC50 (Calu-3 [4]): > 100 µM; IC50 (A549): > 100 µM
